Calls of active or inactive are those of the source. The calls are words filed in the database; no cut-off is given here. Where a SMILES comes first, the peptide text is derived from it. The star is where a group is joined. Cbz = O=C(OCc1ccccc1)*

The test system of data set [1] is RAW264.7. As to the kind of experiment: Cytotoxicity against mouse RAW264.7 cells assessed as reduction in cell survival at 1 uM after 9 days Giemsa staining based assay. The class given is toxicity. The note with it: raw264.7, 216 h, time 9 day. The method in brief:
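Raw264.7 cells plated at 50, 100 and 200 viable cells in duplicate wells, primed 48 h with 100 ng ml⁻¹ LPS, then given fresh media containing 1 μM inhibitor. Grown 9 days, then fixed in methanol-acetic acid (3:1) and stained 30 min with 10% Giemsa. Colonies over 20 cells counted. Survival expressed as percent of colonies on plates without LPS or inhibitor.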

The target of data set [2] is T1, Histone-lysine N-methyltransferase EHMT2 (Mus musculus) (UniProt Q9Z148).
T1 sequence (whole entry): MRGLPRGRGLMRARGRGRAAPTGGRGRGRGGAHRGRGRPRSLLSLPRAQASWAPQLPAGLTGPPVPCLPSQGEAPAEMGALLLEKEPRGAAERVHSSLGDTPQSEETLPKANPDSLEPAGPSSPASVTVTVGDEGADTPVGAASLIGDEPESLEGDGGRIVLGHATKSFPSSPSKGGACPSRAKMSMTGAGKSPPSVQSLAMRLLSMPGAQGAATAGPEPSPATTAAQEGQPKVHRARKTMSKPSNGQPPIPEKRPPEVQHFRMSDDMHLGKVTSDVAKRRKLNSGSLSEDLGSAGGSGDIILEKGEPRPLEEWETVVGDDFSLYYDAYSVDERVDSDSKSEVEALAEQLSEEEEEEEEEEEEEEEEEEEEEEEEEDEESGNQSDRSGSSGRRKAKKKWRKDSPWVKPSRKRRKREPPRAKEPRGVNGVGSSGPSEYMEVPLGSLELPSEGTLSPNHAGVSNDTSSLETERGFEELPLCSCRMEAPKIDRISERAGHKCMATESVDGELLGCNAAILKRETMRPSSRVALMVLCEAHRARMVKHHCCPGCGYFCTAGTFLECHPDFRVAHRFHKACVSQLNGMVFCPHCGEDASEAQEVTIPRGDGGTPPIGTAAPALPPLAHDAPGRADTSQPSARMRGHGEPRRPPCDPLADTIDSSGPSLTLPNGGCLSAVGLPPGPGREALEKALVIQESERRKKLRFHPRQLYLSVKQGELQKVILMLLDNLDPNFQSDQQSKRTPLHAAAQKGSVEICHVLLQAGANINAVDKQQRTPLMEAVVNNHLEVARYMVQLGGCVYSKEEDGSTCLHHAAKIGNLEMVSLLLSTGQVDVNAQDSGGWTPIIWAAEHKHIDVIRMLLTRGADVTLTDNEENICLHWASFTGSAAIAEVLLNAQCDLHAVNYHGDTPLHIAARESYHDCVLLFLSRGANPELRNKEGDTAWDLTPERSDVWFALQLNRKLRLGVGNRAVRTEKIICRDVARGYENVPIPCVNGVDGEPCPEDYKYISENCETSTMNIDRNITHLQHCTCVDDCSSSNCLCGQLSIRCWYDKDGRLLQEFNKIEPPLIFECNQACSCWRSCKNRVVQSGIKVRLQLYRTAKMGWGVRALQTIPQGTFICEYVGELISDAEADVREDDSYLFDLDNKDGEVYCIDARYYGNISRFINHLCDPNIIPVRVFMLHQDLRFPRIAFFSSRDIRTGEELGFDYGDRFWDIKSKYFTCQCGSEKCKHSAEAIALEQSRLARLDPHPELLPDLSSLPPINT
The note with it: C57BL/6, BMDM, dose 250.0 nM, time 16.0 hrs.

Data set [3] deals with T1, Histone-lysine N-methyltransferase EHMT2 (Mus musculus). The note with it: C57BL/6, RAW264.7, dose 250.0 nM, time 16.0 hrs.
The target is the same in data set [4]. The note with it: C57BL/6, RAW264.7, dose 250.0 nM, time 16.0 hrs. This is another data set of the same source.
For data set [5] the target is unchanged. The note with it: C57BL/6, BMDM, dose 250.0 nM, time 16.0 hrs. This is another data set of the same source.
The target is the same in data set [6]. The note with it: C57BL/6, BMDM, dose 250.0 nM, time 16.0 hrs. This is another data set of the same source.
Data set [7] has the same target. The note with it: C57BL/6, BMDM, dose 250.0 nM, time 16.0 hrs. The source holds these as a separate data set.
In data set [8] the test system is RAW264.7. As to the kind of experiment: Upregulation of C-Myc protein expression in LPS tolerant mouse RAW264.7 cells at 10 uM upto 4 hrs in presence of LPS by immunoblot analysis. The class given is functional, cell-based.
The subject of data set [9] is RAW264.7. As to the kind of experiment: Upregulation of C-Myc protein expression in LPS tolerant mouse RAW264.7 cells with G9a knock down at 10 uM upto 4 hrs in presence of LPS by immunoblot analysis. Format: functional, cell-based.
Data set [10] relates to RAW264.7. Put plainly: Upregulation of C-Myc protein expression in LPS tolerant mouse RAW264.7 cells in presence of G9a/LPS at 10 uM upto 4 hrs by immunoblot analysis. Format: functional, cell-based.
The subject of data set [11] is RAW264.7. Put plainly: Down regulation of c-Myc protein expression in LPS tolerant mouse RAW264.7 cells at 1 ug/ml upto 90 mins in presence of LPS by immunoblot analysis. The class given is functional, cell-based. The note with it: dose 1.0 µg/ml. The method, boiled down:
(§1)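 Raw264.7 cells (shRNA G9a-knockdown line with ≥90% knockdown, or empty-vector control) primed with 100 ng ml⁻¹ LPS for 24 h, then given 1 µg ml⁻¹ cycloheximide for indicated times. c-Myc was detected by anti-c-Myc immunoblot with γ-tubulin loading control. Bands were quantified by densitometry and plotted, and half-life was read from the fitted curve.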

The test system of data set [12] is RAW264.7. As to the kind of experiment: Down regulation of c-Myc protein expression in LPS tolerant mouse RAW264.7 cells with G9a knockdown at 1 ug/ml upto 90 mins by immunoblot analysis. Format: functional, cell-based. The note with it: dose 1.0 µg/ml. The method, boiled down:
as §1

In data set [13] the test system is RAW264.7. Put plainly: Down regulation of c-Myc protein expression in LPS tolerant mouse RAW264.7 cells with G9a overexpression at 1 ug/ml upto 90 mins in presence of LPS by immunoblot analysis. Format: functional, cell-based. The note with it: dose 1.0 µg/ml.

As to `COc1cc2c(NC3CCN(C(C)C)CC3)nc(C3CCCCC3)nc2cc1OCCCN1CCCC1`, the Activity entry in data set [1] was “Toxic”. For the same molecule, the inhibition result in data set [2], in data set [3], in data set [4], in data set [5], in data set [6] and in data set [7] was “Active” in each case.

On to `CC(C)C[C@@H](C=O)NC(=O)[C@H](CC(C)C)NC(=O)[C@H](CC(C)C)NC(=O)OCc1ccccc1` (Cbz-Leu-Leu-Leu-aldehyde), for which the result in data set [8] and in data set [9] was Active. Also, the outcome in [10] was inactive.

For the molecule `C[C@@H]1C[C@@H]([C@H](O)CC2CC(=O)NC(=O)C2)C(=O)[C@@H](C)C1`, the result in data set [11] and in data set [12] was Active. Further, the result in data set [13] was inactive.

For the origin of these results see ChEMBL document CHEMBL5712885, “A chromatin activity-based chemoproteomic approach reveals a transcriptional repressome for gene-specific silencing” (Nat Commun, 2014).
